Test results taken from ChEMBL document CHEMBL1152834, “Synthesis and potential anticonvulsant activity of new N-3-substituted 5,5-cyclopropanespirohydantoins” (2009).

Key:
Format in all cases: functional
Mus musculus [1] = experiment: Anticonvulsant activity in mouse assessed as inhibition of maximal electroshock-induced seizures at 30 mg/kg, po
In short: (§1)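 Male Kunming mice (20 ± 2.0 g), 10 per group, given test agent orally as a suspension in 0.5% carboxymethyl cellulose–0.9% saline. After 1 h, a 25 mA shock was delivered through ear electrodes for 0.25 s. Protection was scored as abolition of the hind limb tonic extensor component. Results are given as animals protected/animals tested.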

Mus musculus [2] = experiment: Anticonvulsant activity in mouse assessed as inhibition of subcutaneous pentylenetetrazole-induced seizures at 80 mg/kg, po
In short: (§2)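 Male Kunming mice (20 ± 2.0 g) received oral test agent suspended in 0.5% carboxymethyl cellulose–0.9% saline. Pentylenetetrazole 70 mg/kg in 0.9% saline was then injected subcutaneously in the scruff of the neck. Protection meant no threshold seizure, i.e. no single clonic spasm episode lasting at least 5 s.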

Mus musculus [3] = experiment: Anticonvulsant activity in mouse assessed as inhibition of subcutaneous pentylenetetrazole-induced seizures at 40 mg/kg, po; in short: as §2
Mus musculus [4] = experiment: Anticonvulsant activity in mouse assessed as inhibition of subcutaneous pentylenetetrazole-induced seizures at 20 mg/kg, po; in short: as §2
Mus musculus [5] = experiment: Anticonvulsant activity in mouse assessed as inhibition of maximal electroshock-induced seizures at 15 mg/kg, po; in short: as §1
Mus musculus [6] = experiment: Anticonvulsant activity in mouse assessed as inhibition of maximal electroshock-induced seizures at 7.5 mg/kg, po; in short: as §1

SMILES | inhibition in vivo at 30 mg/kg (Mus musculus [1]) [%] | inhibition in vivo at 80 mg/kg (Mus musculus [2]) [%] | inhibition in vivo at 40 mg/kg (Mus musculus [3]) [%] | inhibition in vivo at 20 mg/kg (Mus musculus [4]) [%] | inhibition in vivo at 15 mg/kg (Mus musculus [5]) [%] | inhibition in vivo at 7.5 mg/kg (Mus musculus [6]) [%]
CC1(C)CC12NC(=O)N(Cc1ccccc1)C2=O (stereo not drawn) | 70 | – | – | – | – | –
CCCC(CCC)C(=O)O [VALPROATE SODIUM] | – | 80 | 50 | 30 | – | –
COc1ccc(N2C(=O)NC3(CC3(C)C)C2=O)cc1 (stereo not drawn) | 60 | – | – | – | – | –
CN1C(=O)NC2(CC2(C)C)C1=O (stereo not drawn) | 90 | 60 | 30 | 20 | 50 | 40
CC1(C)CC12NC(=O)N(c1ccc([N+](=O)[O-])cc1)C2=O (stereo not drawn) | 60 | – | – | – | – | –
CC1(C)CC12NC(=O)N(c1ccccc1)C2=O (stereo not drawn) | 80 | 60 | 40 | 20 | 40 | 20
CC(C)N1C(=O)NC2(CC2(C)C)C1=O (stereo not drawn) | 70 | – | – | – | – | –
CC1(C)CC12NC(=O)N(c1ccc(F)cc1)C2=O (stereo not drawn) | 80 | 70 | 50 | 30 | 50 | 30
CC1(C)CC12NC(=O)NC2=O (stereo not drawn) | 50 | – | – | – | – | –
CC1(C)CC12NC(=O)N(c1cc(Cl)cc(Cl)c1)C2=O (stereo not drawn) | 50 | – | – | – | – | –
Cc1ccc(N2C(=O)NC3(CC3(C)C)C2=O)cc1 (stereo not drawn) | 50 | – | – | – | – | –
O=C1N=C(O)NC1(c1ccccc1)c1ccccc1 [PHENYTOIN SODIUM] | 90 | – | – | – | 50 | 20
CCC(CO)N1C(=O)NC2(CC2(C)C)C1=O (stereo not drawn) | 90 | 70 | 40 | 20 | 50 | 30
CCCCN1C(=O)NC2(CC2(C)C)C1=O (stereo not drawn) | 90 | 60 | 40 | 30 | 50 | 20
